Test results: ChEMBL document CHEMBL3352265, “Potentially bioactive organotin(IV) compounds: synthesis, characterization, in vitro bioactivities and interaction with SS-DNA” (Eur J Med Chem, 2014)
Converted amounts (≈) assume the structure as drawn. The source made the active and inactive calls. The rule behind the calls is not given here.

Tests used:
[1] = system: Escherichia coli; experiment: Antibacterial activity against Escherichia coli ATCC 15224 at 40 mg/mL after 24 hrs by disc diffusion method; assay type: functional; details: for zone of inhibition at 40000 µg/mL: ATCC 15224, 24 h, read-out: DIZ
Outline: (§1)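 Disc diffusion. Strains grown in nutrient broth at 37 °C for 24 h. 1% culture (about 10^6 CFU/mL) mixed into nutrient agar at 45 °C and poured. 4 mm paper discs received compound at 40 mg/mL stock in DMSO; final concentrations tested were […]. DMSO served as negative control, roxithromycin and cefixime as positive controls. Triplicate plates incubated at 37 °C for 24 h. Complete-inhibition zone diameter (mm) recorded as the mean of 3.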

[2] = system: Staphylococcus aureus; experiment: Antibacterial activity against Staphylococcus aureus ATCC 6538 at 40 mg/mL after 24 hrs by disc diffusion method; assay type: functional; details: for zone of inhibition at 40000 µg/mL: ATCC 6538, 24 h, read-out: DIZ; outline: as §1
[3] = system: Klebsiella aerogenes; experiment: Antibacterial activity against Enterobacter aerogenes ATCC 13048 at 40 mg/mL after 24 hrs by disc diffusion method; assay type: functional; details: for zone of inhibition at 40000 µg/mL: ATCC 13048, 24 h, read-out: DIZ; outline: as §1
[4] = system: Salmonella typhimurium; experiment: Antibacterial activity against Salmonella typhimurium ATCC 14028 at 40 mg/mL after 24 hrs by disc diffusion method; assay type: functional; details: for inhibition zone (IZ): Salmonella enterica subsp. enterica serovar Typhimurium; for zone of inhibition at 40000 µg/mL: Salmonella enterica, ATCC 14028, 24 h, read-out: DIZ; outline: as §1
[5] = system: Bordetella bronchiseptica; experiment: Antibacterial activity against Bordetella bronchiseptica ATCC 4617 at 40 mg/mL after 24 hrs by disc diffusion method; assay type: functional; details: for zone of inhibition at 40000 µg/mL: ATCC 4617, 24 h, read-out: DIZ; outline: as §1
[6] = system: Bacillus spizizenii; experiment: Antibacterial activity against Bacillus subtilis ATCC 6633 at 40 mg/mL after 24 hrs by disc diffusion method; assay type: functional; details: for zone of inhibition at 40000 µg/mL: ATCC 6633, 24 h, read-out: DIZ; outline: as §1
[7] = system: Escherichia coli; experiment: Antibacterial activity against Escherichia coli ATCC 15224 after 18 hrs by microdilution method; assay type: functional
Outline: (§2)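 Broth microdilution. Twofold dilutions in culture broth at […]. Each well inoculated with bacterial suspension (10^8 CFU/mL, about 10^5 CFU/well). Sterility control and growth control (broth plus DMSO) included. Incubated at 36 °C for 18 h, in triplicate. MIC taken as the lowest concentration inhibiting growth, given in micrograms per mL.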

[8] = system: Staphylococcus aureus; experiment: Antibacterial activity against Staphylococcus aureus ATCC 6538 after 18 hrs by microdilution method; assay type: functional; outline: as §2
[9] = system: Klebsiella aerogenes; experiment: Antibacterial activity against Enterobacter aerogenes ATCC 13048 after 18 hrs by microdilution method; assay type: functional, organism-based; outline: as §2
[10] = system: Salmonella typhimurium; experiment: Antibacterial activity against Salmonella typhimurium ATCC 14028 after 18 hrs by microdilution method; assay type: functional; details: Salmonella enterica subsp. enterica serovar Typhimurium; outline: as §2
[11] = system: Bordetella bronchiseptica; experiment: Antibacterial activity against Bordetella bronchiseptica ATCC 4617 after 18 hrs by microdilution method; assay type: functional; outline: as §2
[12] = system: Bacillus spizizenii; experiment: Antibacterial activity against Bacillus subtilis ATCC 6633 after 18 hrs by microdilution method; assay type: functional; outline: as §2
[13] = system: Aspergillus niger; experiment: Antifungal activity against Aspergillus niger FCBP 0198 at 40 mg/mL after 7 days by disc diffusion method; assay type: functional
Outline: (§3)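 Disc diffusion on SDA. Fungi cultured at 28 °C for 24 h. 4 mm discs received compound at 40 mg/mL stock in DMSO. DMSO served as negative control, terbinafine as positive control. Plates incubated at 28 °C for 7 days. Growth diameter (mm) measured and inhibition calculated against the negative control. MIC taken as the lowest concentration with no growth.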

[14] = system: Aspergillus fumigatus; experiment: Antifungal activity against Aspergillus fumigatus FCBP 66 at 40 mg/mL after 7 days by disc diffusion method; assay type: functional; outline: as §3
[15] = system: Aspergillus flavus; experiment: Antifungal activity against Aspergillus flavus FCBP 0064 at 40 mg/mL after 7 days by disc diffusion method; assay type: functional; outline: as §3
[16] = system: Mucor; experiment: Antifungal activity against Mucor FCBP 0400 at 40 mg/mL after 7 days by disc diffusion method; assay type: functional; outline: as §3
[17] = system: Aspergillus niger; experiment: Antifungal activity against Aspergillus niger FCBP 0198 after 7 days by disc diffusion method; assay type: functional, organism-based; outline: as §3
[18] = system: Artemia salina; experiment: Cytotoxicity in brine shrimp assessed as mortality after 24 hrs; assay type: functional
[19] = system: Agrobacterium tumefaciens; experiment: Antitumor activity against Agrobacterium tumefaciens -induced tumor at 1000 ug/ml after 21 days by potato disc bioassay technique; assay type: functional
Outline: (§4)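 Potato disc assay with 48 h culture of A. tumefaciens At-10. Inoculum contained compound at […]. Red-skinned potatoes sterilized in 0.1% HgCl2; 8 mm × 4 mm discs placed ten per 1.5% agar plate, […] each. Incubated at 28 °C in the dark for 21 days, in triplicate. Discs stained with Lugol's and tumors counted. Percent inhibition calculated against the negative control.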

[20] = system: Agrobacterium tumefaciens; experiment: Antitumor activity against Agrobacterium tumefaciens -induced tumor at 100 ug/ml after 21 days by potato disc bioassay technique; assay type: functional; outline: as §4
[21] = system: Agrobacterium tumefaciens; experiment: Antitumor activity against Agrobacterium tumefaciens -induced tumor at 10 ug/ml after 21 days by potato disc bioassay technique; assay type: functional; outline: as §4
[22] = system: Escherichia coli; experiment: Induction of Escherichia coli pBR322 DNA damage assessed as open circular form at 1000 ug/ml after 60 mins by gel electrophoresis
[23] = system: Escherichia coli; experiment: Induction of Escherichia coli pBR322 DNA damage assessed as open circular form at 100 ug/ml after 60 mins by gel electrophoresis
[24] = system: Escherichia coli; experiment: Induction of Escherichia coli pBR322 DNA damage assessed as open circular form at 10 ug/ml after 60 mins by gel electrophoresis
[25] = system: Escherichia coli; experiment: Induction of Escherichia coli pBR322 DNA damage assessed as open circular form at 1 ug/ml after 60 mins by gel electrophoresis
[26] = system: Aspergillus fumigatus; experiment: Antifungal activity against Aspergillus fumigatus FCBP 66 after 7 days by disc diffusion method; assay type: functional, organism-based; outline: as §3

Compound	inhibition zone (IZ) [1]	inhibition zone (IZ) [2]	inhibition zone (IZ) [3]	inhibition zone (IZ) [4]	inhibition zone (IZ) [5]	inhibition zone (IZ) [6]	MIC [7]	MIC [8]	MIC [9]	MIC [10]	MIC [11]	MIC [12]	inhibition zone (IZ) [13]	inhibition zone (IZ) [14]	inhibition zone (IZ) [15]	inhibition zone (IZ) [16]	LD50 [18]	Activity [19]	Activity [20]	Activity [21]	other results
Dimethylstannanediyl bis(4-(2-methoxyphenylamino)-4-oxobutanoate)	16 mm	17 mm	21 mm	16 mm	19 mm	18 mm	50 µg/mL	100 µg/mL	100 µg/mL	150 µg/mL	50 µg/mL	100 µg/mL	15 mm	0 mm	0 mm	0 mm	2.89 µg/mL	91.4%	62.9%	43.2%	MIC [17]: 200 µg/mL; Activity [22]: Active; Activity [23]: Active; Activity [24]: Active; Activity [25]: Active
CN(C/C=C/C#CC(C)(C)C)Cc1cccc2ccccc12 [TERBINAFINE]																					zone of inhibition at 40000 µg/mL ([13]; FCBP 0198, 168 h, read-out: DIZ): 35 mm; zone of inhibition at 40000 µg/mL ([14]; FCBP 66, 168 h, read-out: DIZ): 35 mm; zone of inhibition at 40000 µg/mL ([15]; FCBP 0064, 168 h, read-out: DIZ): 35 mm; zone of inhibition at 40000 µg/mL ([16]; FCBP 0400, 168 h, read-out: DIZ): 32 mm
Dibutylstannanediyl bis(4-(2-methoxyphenylamino)-4-oxobutanoate)	17 mm	14 mm	27 mm	17 mm	20 mm	22 mm	50 µg/mL	100 µg/mL	25 µg/mL	50 µg/mL	50 µg/mL	50 µg/mL	14 mm	12 mm	0 mm	0 mm	0.611 µg/mL	88.3%	65.5%	50.2%	MIC [17]: 150 µg/mL; MIC [26]: 200 µg/mL; Activity [22]: inactive; Activity [23]: inactive; Activity [24]: inactive; Activity [25]: inactive
CC[C@H]1OC(=O)[C@H](C)[C@@H](O[C@H]2C[C@@](C)(OC)[C@@H](O)[C@H](C)O2)[C@H](C)[C@@H](O[C@@H]2O[C@H](C)C[C@H](N(C)C)[C@H]2O)[C@](C)(O)C[C@@H](C)/C(=N\OCOCCOC)[C@H](C)[C@@H](O)[C@]1(C)O [ROXITHROMYCIN]																					zone of inhibition at 40000 µg/mL [1]: 14 mm; zone of inhibition at 40000 µg/mL [2]: 14 mm; zone of inhibition at 40000 µg/mL [3]: 12 mm; zone of inhibition at 40000 µg/mL [4]: 16 mm; zone of inhibition at 40000 µg/mL [5]: 19 mm; zone of inhibition at 40000 µg/mL [6]: 10 mm
Dibenzylstannanediyl bis[4-(2-methoxyphenylamino)-4-oxobutanoate]	16 mm	20 mm	14 mm	0 mm	19 mm	11 mm	50 µg/mL	100 µg/mL	150 µg/mL		50 µg/mL	200 µg/mL	11 mm	0 mm	0 mm	0 mm	1.1 µg/mL	87.1%	52%	19.3%	MIC [17]: 200 µg/mL; Activity [22]: Active; Activity [23]: Active; Activity [24]: Active; Activity [25]: Active
COc1cccc2c1C(=O)c1c(O)c3c(c(O)c1C2=O)C[C@@](O)(C(=O)CO)C[C@@H]3O[C@H]1C[C@H](N)[C@H](O)[C@H](C)O1 [DOXORUBICIN]																					LC50 ([18]; read-out: LD50 (the source's name)): 0.434 µg/mL (≈ 0.798 µM)
CC[C@]1(O)C[C@H]2CN(CCc3c([nH]c4ccccc34)[C@@](C(=O)OC)(c3cc4c(cc3OC)N(C=O)[C@H]3[C@@](O)(C(=O)OC)[C@H](OC(C)=O)[C@]5(CC)C=CCN6CC[C@]43[C@@H]65)C2)C1 [VINCRISTINE]																		100%	100%	100%	
C=CC1=C(C(=O)O)N2C(=O)[C@@H](NC(=O)/C(=N\OCC(=O)O)c3csc(N)n3)[C@H]2SC1 [CEFIXIME]																					zone of inhibition at 40000 µg/mL [1]: 24 mm; zone of inhibition at 40000 µg/mL [2]: 26 mm; zone of inhibition at 40000 µg/mL [3]: 10 mm; zone of inhibition at 40000 µg/mL [4]: 26 mm; zone of inhibition at 40000 µg/mL [5]: 13 mm; zone of inhibition at 40000 µg/mL [6]: 25 mm
Dioctylstannanediyl bis(4-(2-methoxyphenylamino)-4-oxobutanoate)	10 mm	0 mm	0 mm	12 mm	11 mm	9 mm	200 µg/mL			150 µg/mL		200 µg/mL	0 mm	0 mm	0 mm	0 mm	0.499 µg/mL	65.5%	44.9%	31.2%	
